Experimental data as given in ChEMBL document CHEMBL2074148, “Interaction of human and rat organic anion transporter 2 with various cephalosporin antibiotics” (Eur J Pharmacol, 2003).
Values belong to the molecule of their own block, whether it stands above or below them.

How the values were obtained:
Format in all cases: functional, cell-based
[1] = target: T1, Solute carrier family 22 member 7 (Rattus norvegicus, UniProt Q5RLM2); test: (§1) TP_TRANSPORTER: inhibition of PGF2alpha in OAT2-S2 cells
T1 sequence (Q5RLM2 whole entry): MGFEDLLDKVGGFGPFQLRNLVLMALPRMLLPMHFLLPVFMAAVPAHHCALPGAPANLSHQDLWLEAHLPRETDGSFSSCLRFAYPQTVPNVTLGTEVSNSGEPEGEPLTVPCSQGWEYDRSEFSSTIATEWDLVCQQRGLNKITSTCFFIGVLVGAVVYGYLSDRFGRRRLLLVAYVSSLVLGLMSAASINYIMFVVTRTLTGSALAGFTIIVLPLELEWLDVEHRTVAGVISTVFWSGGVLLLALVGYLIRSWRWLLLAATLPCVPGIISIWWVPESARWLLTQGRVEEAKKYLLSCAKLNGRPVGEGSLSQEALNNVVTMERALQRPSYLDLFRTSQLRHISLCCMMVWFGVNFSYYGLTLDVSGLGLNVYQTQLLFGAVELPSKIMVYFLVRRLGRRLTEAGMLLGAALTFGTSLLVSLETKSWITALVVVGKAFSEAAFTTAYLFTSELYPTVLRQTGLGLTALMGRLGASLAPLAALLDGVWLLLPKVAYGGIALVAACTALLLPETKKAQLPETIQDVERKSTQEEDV
Method in brief: (§2)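 S2 cells stably expressing human or rat OAT2, seeded at 1 × 10^5 cells/well and grown for 2 days. Washed, then preincubated 10 min at 37 °C in D-PBS (pH 7.4). Uptake of 50 nM [3H]prostaglandin F2α measured at 37 °C with or without various concentrations of cephalosporin: 20 s for human OAT2, 2 min for rat OAT2. Stopped with ice-cold D-PBS; cells lysed in 0.1 N NaOH; scintillation counting.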

[2] = target: T2, Solute carrier family 22 member 7 (Homo sapiens, UniProt Q9Y694); test: as §1; method in brief: as §2
T2 sequence (Q9Y694 whole entry): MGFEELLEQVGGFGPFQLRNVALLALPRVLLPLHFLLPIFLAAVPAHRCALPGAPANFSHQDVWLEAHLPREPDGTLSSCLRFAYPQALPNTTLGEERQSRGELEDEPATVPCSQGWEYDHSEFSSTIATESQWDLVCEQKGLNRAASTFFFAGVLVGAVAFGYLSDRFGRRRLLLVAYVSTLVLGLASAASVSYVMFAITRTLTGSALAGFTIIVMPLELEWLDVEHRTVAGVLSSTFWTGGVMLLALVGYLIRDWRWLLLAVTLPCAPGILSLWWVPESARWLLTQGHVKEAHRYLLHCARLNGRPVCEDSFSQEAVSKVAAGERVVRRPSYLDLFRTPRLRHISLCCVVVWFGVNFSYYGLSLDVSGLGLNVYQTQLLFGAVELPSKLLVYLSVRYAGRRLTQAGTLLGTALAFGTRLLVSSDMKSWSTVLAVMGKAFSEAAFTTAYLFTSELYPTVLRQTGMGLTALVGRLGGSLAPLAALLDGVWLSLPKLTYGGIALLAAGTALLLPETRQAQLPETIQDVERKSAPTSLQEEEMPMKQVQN

[3] = target: T3, Solute carrier family 22 member 11 (Homo sapiens, UniProt Q9NSA0); test: TP_TRANSPORTER: cell viability in OAT4-S2 cells
T3 sequence (Q9NSA0 whole entry): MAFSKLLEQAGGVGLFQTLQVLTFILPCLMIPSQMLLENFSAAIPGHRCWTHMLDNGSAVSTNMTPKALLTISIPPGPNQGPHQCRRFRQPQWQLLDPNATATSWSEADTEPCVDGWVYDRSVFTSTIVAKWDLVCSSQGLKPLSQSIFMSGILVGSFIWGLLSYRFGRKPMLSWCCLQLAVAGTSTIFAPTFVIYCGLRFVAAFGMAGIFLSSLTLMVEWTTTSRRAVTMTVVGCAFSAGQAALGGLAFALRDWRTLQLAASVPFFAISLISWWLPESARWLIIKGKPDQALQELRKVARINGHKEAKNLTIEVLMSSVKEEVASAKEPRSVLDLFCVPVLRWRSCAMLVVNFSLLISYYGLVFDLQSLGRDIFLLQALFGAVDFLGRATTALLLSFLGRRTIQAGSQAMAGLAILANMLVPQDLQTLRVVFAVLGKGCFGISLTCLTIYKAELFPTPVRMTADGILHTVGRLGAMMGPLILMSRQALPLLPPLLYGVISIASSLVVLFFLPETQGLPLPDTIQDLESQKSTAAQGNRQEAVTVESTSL
Method in brief: (§3)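 S2 cells stably transfected with the human OAT (pcDNA3.1), alongside mock-transfected controls, were seeded at 1 × 10^5 cells/well and cultured for 2 days. Cells were then exposed to 5 mM cephalosporin, with or without 1 mM probenecid, at 33 °C for 24 h. MTT was added for a further 4 h at 33 °C. Cells were solubilized in isopropanol/HCl and OD read at 570 nm (630 nm reference). Four determinations; mean ± S.E.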

[4] = target: T4, Organic anion transporter 3 (Homo sapiens, UniProt Q8TCC7); test: TP_TRANSPORTER: cell viability in OAT3-S2 cells; method in brief: as §3
T4 sequence (Q8TCC7 whole entry): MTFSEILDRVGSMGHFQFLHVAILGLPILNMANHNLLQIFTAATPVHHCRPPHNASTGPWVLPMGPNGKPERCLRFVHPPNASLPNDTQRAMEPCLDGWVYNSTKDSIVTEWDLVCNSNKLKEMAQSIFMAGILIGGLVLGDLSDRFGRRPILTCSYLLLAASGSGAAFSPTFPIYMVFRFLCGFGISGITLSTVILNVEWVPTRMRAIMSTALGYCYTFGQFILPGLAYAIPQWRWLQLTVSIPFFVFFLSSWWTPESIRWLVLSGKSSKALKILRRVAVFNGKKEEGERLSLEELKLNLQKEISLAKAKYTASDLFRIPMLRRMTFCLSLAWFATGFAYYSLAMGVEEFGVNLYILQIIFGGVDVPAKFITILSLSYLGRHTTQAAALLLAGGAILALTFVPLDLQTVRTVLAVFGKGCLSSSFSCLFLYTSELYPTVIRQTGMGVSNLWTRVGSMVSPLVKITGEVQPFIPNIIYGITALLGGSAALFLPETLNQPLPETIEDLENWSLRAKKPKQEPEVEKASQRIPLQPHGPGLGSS

[5] = substrate: CCCCC[C@H](O)/C=C/[C@@H]1[C@@H](C/C=C\CCCC(=O)O)[C@@H](O)C[C@H]1O; test: TP_TRANSPORTER: uptake in OAT2-S2 cells

Molecule: CCN1CCN(C(=O)N[C@@H](C(=O)N[C@@H]2C(=O)N3C(C(=O)O)=C(CSc4nnnn4C)CS[C@H]23)c2ccc(O)cc2)C(=O)C1=O [CEFOPERAZONE]
IC50 [1]: 1620 µM
IC50 [2]: 1330 µM

Molecule: CO/N=C(\C(=O)N[C@@H]1C(=O)N2C(C(=O)O)=C(COC(C)=O)CS[C@H]12)c1csc(N)n1 [CEFOTAXIME]
IC50 [1]: > 5000 µM
IC50 [2]: 4680 µM

B1: Solute carrier family 22 member 7 (Rattus norvegicus) (protein)
chain: T1 sequence (Q5RLM2 whole entry)
Km [5]: 0.414 µM

Second part, led by results:

IC50 [1]: 3180 µM
IC50 [2]: 1570 µM
Molecule: Cn1nnnc1SCC1=C(C(=O)O)N2C(=O)[C@@H](NC(=O)[C@H](O)c3ccccc3)[C@H]2SC1 [CEFAMANDOLE]

IC50 [1]: > 5000 µM
IC50 [2]: 4480 µM
Molecule: O=C(Cc1cccs1)N[C@@H]1C(=O)N2C(C(=O)[O-])=C(C[n+]3ccccc3)CS[C@H]12 [CEPHALORIDINE]
Activity [3]: substrate []
Activity [4]: substrate []

IC50 [1]: 1500 µM
IC50 [2]: 1410 µM
Molecule: CC(=O)OCC1=C(C(=O)O)N2C(=O)[C@@H](NC(=O)Cc3cccs3)[C@H]2SC1 [CEPHALOTHIN]
